# Data reported in ChEMBL document CHEMBL1123247, “Nucleoside conjugates. 7. Synthesis and antitumor activity of 1-beta-D-arabinofuranosylcytosine conjugates of ether lipids” (J Med Chem, 1986).
# Tests used:
# P388 [1] = experiment: Antitumor activity was determined against the ip implanted P388 leukemia in mice by percent increase in life span at 60 mg/kg (treatment of 1-5qd schedule) dosage; type: functional, Mus musculus; conditions: route intraperitoneal
# Procedure, shortened: (§1)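 DBA/2J mice, 23-33 g, in groups of 6, were inoculated ip with 1×10^6 P388 cells on day 0. Dosing was ip from 24 h on the stated schedules, in 0.9% NaCl with 0.5% Tween-80 (sonicated solution or suspension). Survival was followed daily until death or 45 days. Median T/C was calculated from survivors per NCI protocols, with ILS = (T/C − 1) × 100.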
# P388 [2] = experiment: Antitumor activity against ip implanted P388 leukemia in mice expressed as active dose range (1-5qd treatment schedule) required to produce increase in life span by >25% was determined; Range is 40-60; type: functional, Mus musculus
# Procedure, shortened: (§2)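 P388 leukemia: 1 × 10^6 cells were given ip on day 0 to DBA/2J mice, groups of 6 (23-33 g). Treatment was ip from 24 h after inoculation, vehicle 0.9% NaCl with 0.5% Tween-80. Mice were observed daily until death or 45 days. Median survival T/C was calculated from survivors per NCI protocols, and ILS = (T/C − 1) × 100. Active range means doses giving ILS ≥25%; optimal dose means greatest ILS.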
# L1210 [3] = experiment: Antitumor activity was determined against the ic implanted L1210 lymphoid leukemia in mice by percent increase in life span at 100 mg/kg (treatment of 1-5qd schedule) dosage; type: functional, Mus musculus
# Procedure, shortened: (§3)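 DBA/2J mice, groups of 6 (26-32 g), got 1 × 10^5 L1210 cells ic on day 0. Dosing was ip starting 24 h later, as a sonicated solution or suspension in 0.9% NaCl with 0.5% Tween-80, over a wide dose range. Mice were followed daily until death. Median survival T/C was taken from survivors per NCI protocols, and ILS = (T/C − 1) × 100. Active range means doses giving ILS ≥25%; optimal dose means greatest ILS.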
# L1210 leukemia (mouse) = experiment: Antitumor activity was determined against the ic implanted L1210 lymphoid leukemia in mice by percent median survival rate (treated/control) at 500 mg/kg (treatment of 1qd schedule) dosage; 23.0/7.0
# L1210 [4] = experiment: Antitumor activity against the ic implanted L1210 lymphoid leukemia in mice expressed as optimal dose (1, 5, 9qd treatment schedule) required to produce greatest increase in life span was determined; type: functional, Mus musculus; procedure, shortened: as §3
# L1210 [5] = experiment: Antitumor activity was determined against the ic implanted L1210 lymphoid leukemia in mice by change in […] at 100 mg/kg (treatment of 1-5qd schedule) dosage; type: functional, Mus musculus
# Procedure, shortened: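 DBA/2J mice, 6 per group (wt 26-32 g), inoculated ic with 1×10^5 L1210 cells on day 0. Dosing ip began 24 h after inoculation, with a sonicated solution or suspension in 0.9% NaCl containing 0.5% Tween-80, given over a range of doses. Animals were followed daily until death. Body weight change, median survival T/C, and %ILS = (T/C − 1) × 100 were computed from survivors per NCI protocols.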
# L1210 [6] = experiment: Antitumor activity was determined against the ic implanted L1210 lymphoid leukemia in mice by median survival time at 100 mg/kg (treatment of 1-9qd schedule) dosage; 14/7.0
# AMML = experiment: Compound was tested for the inhibition of AMML (acute myelomonocytic leukemia); type: functional, cell-based; conditions: Homo sapiens
# Procedure, shortened: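 Human leukemia and solid tumor cells in culture were exposed to compound for 48 h. Viability was scored by trypan blue dye exclusion. IC50 (50% inhibition) was estimated from response curves of three separate experiments.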
# P388 [7] = experiment: Antitumor activity was determined against the ip implanted P388 leukemia in mice by range in survival days at 500 mg/kg (treatment of 1qd schedule) dosage; Range is 14-15; type: functional, Mus musculus; conditions: route intraperitoneal
# P388 [8] = experiment: Antitumor activity against ip implanted P388 leukemia in mice expressed as active dose range (1-5qd treatment schedule) required to produce increase in life span by >25% was determined; Range is 20-200; type: functional, Mus musculus; procedure, shortened: as §2
# L1210 [9] = experiment: Antitumor activity was determined against the ip implanted L1210 leukemia in mice by range in survival days at 400 mg/kg (treatment of 1qd schedule) dosage; Range is 9-11; type: functional, Mus musculus; conditions: route intraperitoneal
# Procedure, shortened: (§4)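 DBA/2J mice, 23-28 g, in groups of 6, were inoculated ip with 1×10^6 L1210 cells on day 0. Dosing was ip starting 24 h later on the stated daily schedules. Conjugates were given as sonicated solutions and reference prodrugs as suspensions in 0.9% NaCl with 0.5% Tween-80. Mice were observed daily until death or 45 days. Median survival T/C was calculated from survivors per NCI protocols.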
# L1210 [10] = experiment: Antitumor activity was determined against the ip implanted L1210 leukemia in mice by 45-day survivors in mice at 200 mg/kg (treatment of 1-5qd schedule) dosage; type: functional, Mus musculus; conditions: route intraperitoneal
# Procedure, shortened: (§5)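 DBA/2J mice in groups of 6 (wt 23-28 g) were inoculated ip with 1×10^6 L1210 cells on day 0. Dosing was ip from 24 h, in 0.9% NaCl with 0.5% Tween-80 (conjugates sonicated), across a range of doses. Mice were observed daily until death or 45 days. Median T/C was computed from survivors per NCI protocols, and ILS = (T/C − 1)×100.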
# P388 [11] = experiment: Antitumor activity was determined against the ip implanted P388 leukemia in mice by change in […] at 67 mg/kg (treatment of 1,5,9qd schedule) dosage; type: functional, Mus musculus; conditions: route intraperitoneal
# Procedure, shortened: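 P388 leukemia, 1×10^6 cells implanted ip on day 0 into DBA/2J mice, groups of 6 (wt 23-33 g). Dosing ip started 24 h post-inoculation, vehicle 0.9% NaCl containing 0.5% Tween-80. Animals were observed daily until death or 45 days. Outputs were weight change, median survival T/C from survivors per NCI protocols, and %ILS = (T/C − 1) × 100.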
# P388 [12] = experiment: Antitumor activity was determined against the ip implanted P388 leukemia in mice by percent increase in life span at 67 mg/kg (treatment of 1,5,9qd schedule) dosage; type: functional, Mus musculus; conditions: route intraperitoneal
# L1210 [13] = experiment: Antitumor activity was determined against the ip implanted L1210 leukemia in mice by range in survival days at 100 mg/kg (treatment of 1-5qd schedule) dosage; 18-32; type: functional, Mus musculus; conditions: route intraperitoneal; procedure, shortened: as §4
# P388 [14] = experiment: Antitumor activity was determined against the ip implanted P388 leukemia in mice by 45-day survivors in mice at 67 mg/kg (treatment of 1,5,9qd schedule) dosage; type: functional, Mus musculus; conditions: route intraperitoneal; procedure, shortened: as §1
# L1210 [15] = experiment: Antitumor activity was determined against the ip implanted L1210 leukemia in mice by percent increase in life span at 100 mg/kg (treatment of 1-5qd schedule) dosage; type: functional, Mus musculus; conditions: route intraperitoneal; procedure, shortened: as §5
# L1210 [16] = experiment: Antitumor activity was determined against the ip implanted L1210 leukemia in mice by percent median survival rate (treated/control) at 300 mg/kg (treatment of 1qd schedule) dosage; 20.5/6.5; type: functional, Mus musculus; conditions: route intraperitoneal; procedure, shortened: as §4
# L1210 [17] = experiment: Antitumor activity was determined against the ic implanted L1210 lymphoid leukemia in mice by percent increase in life span at 133 mg/kg (1,5,9qd treatment schedule) dosage; type: functional, Mus musculus; procedure, shortened: as §3
# P388 [18] = experiment: Antitumor activity was determined against the ip implanted P388 leukemia in mice by range in survival days at 133 mg/kg (treatment of 1,5,9qd schedule) dosage; Range is 31->45; type: functional, Mus musculus; conditions: route intraperitoneal
structure (smiles),measurement,setting,value
CCCCCCCCCCCCCCCCOCC(COP(=O)(O)OP(=O)(O)OC[C@H]1O[C@@H](n2ccc(N)nc2=O)[C@@H](O)[C@@H]1O)OC(=O)CCCCCCCCCCCCCCC (mixture of isomers),ILS,P388 [1],>309
same,Active dose range,P388 [2],40 mg/kg/day
same,ILS,L1210 [3],214
same,T/C,L1210 leukemia (mouse),23%
same,Optimal dose,L1210 [4],167 mg
same,Weight change,L1210 [5],-2.03 g mouse-1
Nc1ccn([C@@H]2O[C@H](CO)[C@@H](O)[C@@H]2O)c(=O)n1 [CYTARABINE],median survival time,L1210 [6],14 days
same,IC50,AMML,2300 nM
same,Range,P388 [7],14
same,Active dose range,P388 [8],20 mg/kg/day
same,Range,L1210 [9],9
same,Survivors,L1210 [10],0
CCCCCCCCCCCCCCCCCCOCC(COP(=O)(O)OP(=O)(O)OC[C@H]1O[C@@H](n2ccc(N)nc2=O)[C@@H](O)[C@@H]1O)OC(=O)CCCCCCCCCCCCCCC (mixture of isomers),Weight change,P388 [11],0.63 g mouse-1
same,ILS,P388 [12],132
same,Range,L1210 [13],18
same,Survivors,P388 [14],0
same,ILS,L1210 [15],229
CCCCCCCCCCCCCCCC(=O)OC[C@H](COP(=O)(O)OP(=O)(O)OC[C@H]1O[C@@H](n2ccc(N)nc2=O)[C@@H](O)[C@@H]1O)OC(=O)CCCCCCCCCCCCCCC,median survival time,L1210 [16],20.5 days
same,ILS,L1210 [17],150
same,Range,P388 [18],31
